According to PMC10917149 (European journal of medicinal chemistry, 2023):
Entries after “also recorded” stand apart in the source; their conditions may differ. Read-outs that look alike come from different tables or passages of the source.

How the values were obtained:
[1] = system: CB1R and CB2R; assay: Competition for [3H]CP55940 binding in HEK293 cell membranes; parameters: species or system human; details: HEK293 cell membranes without heterologous CB1R/CB2R
[2] = system: AI-sensitive GPCRs; assay: [35S]GTPγS binding in HEK293 cell membranes; assay type: biochemical, human; details: for [35S]GTPγS response after pertussis toxin: PTX 100 ng/ml pretreatment of HEK293 cells for 20 h
[3] = system: AI-sensitive GPCRs; assay: Competition for [3H]WIN55212-2 binding in HEK293 cell membranes; parameters: species or system human
Method in brief: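 P2 membrane fractions were prepared from independent HEK293 cultures, which lack CB1R and CB2R. Membranes were incubated with [³H]WIN55212-2 and increasing concentrations of test compound, and specific binding was measured by filtration. Nonspecific binding was defined with 1 μM unlabelled WIN55212-2.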

[4] = molecular target: human CB2R (Homo sapiens, UniProt P34972); assay: CB2R internalization in HEK293 cells stably expressing HA-tagged CB2R; assay type: cell-based; details: AI compounds tested at 3 μM
Method in brief: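 HA-tagged human CB2R was expressed heterologously in cultured HEK293 cells. Test compound was given at 3 μM, with or without the CB2R antagonist AM630 at 1 μM; CP55940 at 1 μM served as the positive control. Internalization was expressed as % of vehicle control. Mean ± SEM of 3–5 independent experiments; one-way ANOVA with Bonferroni post-test.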

[5] = system: mouse CB2R; details: cited from earlier work
[6] = molecular target: human CB1R (Homo sapiens, UniProt P21554); assay: CB1R internalization in HEK293 cells stably expressing HA-tagged CB1R; assay type: cell-based; details: AI compounds tested at 3 μM
Method in brief: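 Human CB1R carrying an HA tag was expressed in cultured HEK293 cells. Test compound was applied at 3 μM, with CP55940 at 1 μM as the positive control. Internalization was read as % of vehicle control. Data are mean ± SEM of 3–5 independent experiments, compared by one-way ANOVA with Bonferroni post-test.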

[7] = read-out: KiHigh (AIHigh binding sites), high affinity site

human CB2R, sequence (P34972 whole entry): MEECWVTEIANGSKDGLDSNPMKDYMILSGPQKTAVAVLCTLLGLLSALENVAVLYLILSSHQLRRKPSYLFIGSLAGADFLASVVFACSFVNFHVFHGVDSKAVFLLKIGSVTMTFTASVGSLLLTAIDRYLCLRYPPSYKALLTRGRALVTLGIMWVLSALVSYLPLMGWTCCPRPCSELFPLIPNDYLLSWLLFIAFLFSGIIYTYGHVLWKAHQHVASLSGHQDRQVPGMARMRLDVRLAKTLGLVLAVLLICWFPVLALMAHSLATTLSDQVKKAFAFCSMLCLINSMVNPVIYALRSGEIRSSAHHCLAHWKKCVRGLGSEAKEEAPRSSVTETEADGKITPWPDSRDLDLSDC
human CB1R, sequence (P21554 whole entry): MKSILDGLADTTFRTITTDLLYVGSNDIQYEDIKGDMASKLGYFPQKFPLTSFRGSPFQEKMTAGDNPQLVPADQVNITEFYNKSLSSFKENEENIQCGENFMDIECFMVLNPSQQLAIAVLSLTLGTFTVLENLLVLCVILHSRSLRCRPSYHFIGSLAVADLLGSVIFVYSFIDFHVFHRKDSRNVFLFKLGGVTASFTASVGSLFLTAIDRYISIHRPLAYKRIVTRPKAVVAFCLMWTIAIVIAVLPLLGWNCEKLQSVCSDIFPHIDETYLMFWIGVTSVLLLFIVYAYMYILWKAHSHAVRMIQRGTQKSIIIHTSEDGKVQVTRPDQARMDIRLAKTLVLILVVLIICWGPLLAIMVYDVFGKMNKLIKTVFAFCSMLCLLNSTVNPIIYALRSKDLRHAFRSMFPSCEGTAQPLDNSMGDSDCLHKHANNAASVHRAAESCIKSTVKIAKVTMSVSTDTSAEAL

With `Cc1c(C(=O)NN2CCCCC2)nn(-c2ccc(Cl)cc2Cl)c1-c1ccc(Cl)cc1` [SR141617] the “competition for [3H]CP55940 binding (in words)” value [1] was “failed to compete”.

With `COc1ccc2c(C(=O)c3ccc(C)c4ccccc34)c(C)n(CCN3CCOCC3)c2c1` [Compound 8] the “stimulation of [35S]GTPγS binding (in words)” value (shortened to “stimulation”) [2] was “increase”.

For `Cc1c(C(=O)c2cccc3ccccc23)c2cccc3c2n1[C@H](CN1CCOCC1)CO3` [WIN55212–3, reference compound], the “competition for [3H]WIN55212-2 binding (in words)” value [3] was “absence of competition”.

With `Cc1c(C(=O)c2cccc3ccccc23)c2cccc3c2n1[C@@H](CN1CCOCC1)CO3` [WIN55212-2, reference compound] the “manner of competition for [3H]WIN55212-2 binding (biphasic / monophasic)” value (“manner of competition … (biphasic / monophasic)” for short) [3] was “biphasic”, the Ki ([3]; read-out: KiHigh, high affinity site of biphasic competition curve) was 0.043 nM and the Ki ([3]; read-out: KiLow, low affinity site of biphasic competition curve) was 7.2 nM.

With `Cc1ccc(C(=O)c2c(C)n(CCN3CCOCC3)c3cc(Cl)cc(Cl)c23)c2ccccc12` [Compound 11] the “competition for [3H]WIN55212-2 binding (in words)” value [3] was “inactive” and the “binding at 1 μM” value ([3]; at 1 μM) was “no measurable binding”.

In the case of `Cc1ccc(C(=O)c2c(C)n(CCN3CCOCC3)c3ccccc23)c2ccccc12` [Compound 2], the “CB2R internalization (in words)” value [4] is reported as “stimulated significant CB2R internalization; also recorded: activate”, the “manner of competition … (biphasic / monophasic)” value [3] is reported as “biphasic” and the Ki [3, 7] is reported as 0.8 nM. For the same compound, the “activation of mouse CB2R measured by receptor internalization” value (from here on “activation of mouse CB2R measured”) [5] was “do not activate” and the “CB1R internalization (in words)” value [6] was “retained significant activity; also recorded: stimulate significant CB1R internalization”.

For `CC1=C(CCN2CCOCC2)c2ccccc2/C1=C\c1cccc2ccccc12` [Compound 33, reference compound], the “stimulation” value [2] was “stimulated” and the “competition for [3H]WIN55212-2 binding (in words)” value [3] was “compete”.

For `Cc1ccc(C(=O)c2c(C)n(CC(F)(F)F)c3ccccc23)c2ccccc12` [Compound 5], the “CB2R internalization (in words)” value [4] is listed as “stimulated significant CB2R internalization; also recorded: activate”, the “activation of mouse CB2R measured” value [5] is listed as “do not activate” and the “CB1R internalization (in words)” value [6] is listed as “inactive”.

With `CCn1c(C)c(C(=O)c2ccc(C)c3ccccc23)c2ccccc21` [JWH-451, reference compound] the “stimulation” value [2] was “increases”, the “[35S]GTPγS response after pertussis toxin” value [2] was “significantly reduced” and the “[35S]GTPγS response in presence of CB1R and CB2R antagonists” value ([2]; SR141617 (1 μM) and SR144528 (1 μM)) was “insensitive; also recorded: not affected”. For the same compound, the “CB2R internalization (in words)” value [4] was “stimulated significant CB2R internalization; also recorded: activate”, the “manner of competition … (biphasic / monophasic)” value [3] was “biphasic” and the Ki [3, 7] was 1.5 nM. For the same compound, the “activation of mouse CB2R measured” value [5] was “do not activate” and the “CB1R internalization (in words)” value [6] was “inactive”.

In the case of `Cc1c(C(=O)c2cccc3ccccc23)c2ccccc2n1C` [JWH-042, reference compound], the “manner of competition … (biphasic / monophasic)” value [3] is reported as “biphasic”.

For `CCn1c(C)c(C(=O)c2ccc(OC)cc2)c2ccccc21` [Compound 14], the “competition for [3H]WIN55212-2 binding (in words)” value [3] was “inactive”.

In the case of `CCCCCCC(C)(C)c1ccc([C@@H]2C[C@H](O)CC[C@H]2CCCO)c(O)c1` [CP55940], the “competition for [3H]CP55940 binding (in words)” value [1] is reported as “failed to compete”.

With `Cc1ccc(C(=O)c2c(C)n(CCN3CCOCC3)c3ccc(Cl)cc23)c2ccccc12` [Compound 9] the “manner of competition … (biphasic / monophasic)” value [3] was “biphasic”, the Ki [3, 7] was 10 nM and the Ki ([3]; read-out: KiLow (AILow binding sites), low affinity site) was 2300 nM.

In the case of `CC1=C(CCN2CCOCC2)c2ccccc2/C1=C/c1cccc2ccccc12` [Compound 34, reference compound], the “competition for [3H]WIN55212-2 binding (in words)” value [3] is reported as “does not compete; also recorded: no significant competition”.

In the case of `Cc1ccc(C(=O)c2c(C)n(CCN3CCOCC3)c3cnccc23)c2ccccc12` [Compound 13], the “manner of competition … (biphasic / monophasic)” value [3] is reported as “biphasic” and the Ki [3, 7] is reported as 5.8 nM.

For `C1=C(CCN2CCOCC2)c2ccccc2/C1=C\c1cccc2ccccc12` [Compound 31, reference compound], the “stimulation” value [2] was “stimulated” and the “competition for [3H]WIN55212-2 binding (in words)” value [3] was “compete”.

In the case of `Cc1ccc(C(=O)c2c3n(c4ccccc24)CCCC3)c2ccccc12` [Compound 4], the “CB2R internalization (in words)” value [4] is given as “stimulated significant CB2R internalization; also recorded: activate”, the “manner of competition … (biphasic / monophasic)” value [3] is given as “biphasic” and the “activation of mouse CB2R measured” value [5] is given as “do not activate”. The “CB1R internalization (in words)” value [6] was “retained significant activity; also recorded: stimulate significant CB1R internalization”.

With `Cc1ccc(C(=O)c2c(C)n(CCN3CCOCC3)c3ncccc23)c2ccccc12` [Compound 12] the “stimulation” value [2] was “increase”, the “[35S]GTPγS response after pertussis toxin” value [2] was “pertussis toxin-sensitive” and the “CB2R internalization (in words)” value [4] was “stimulated significant CB2R internalization; also recorded: activate”. For the same compound, the “enhanced activity at AIHigh versus AILow” value [3] was ~ 1000 fold, the “manner of competition … (biphasic / monophasic)” value [3] was “biphasic” and the Ki [3, 7] was 0.4 nM. For the same compound, the “activation of mouse CB2R measured” value [5] was “do not activate” and the “CB1R internalization (in words)” value [6] was “retained significant activity; also recorded: stimulate significant CB1R internalization”.

With `Cc1ccc(C(=O)c2c(C)n(CCN3CCOCC3)c3cc(Cl)ccc23)c2ccccc12` [Compound 10] the “stimulation” value [2] was “increase”, the “[35S]GTPγS response after pertussis toxin” value [2] was “pertussis toxin-sensitive” and the “KiLow (AILow binding sites)” value ([3]; low affinity site) was “undetectable”.

In the case of `COc1ccc2c(c1)c(C(=O)c1ccc(C)c3ccccc13)c(C)n2CCN1CCOCC1` [Compound 7], the “competition for [3H]WIN55212-2 binding (in words)” value [3] is reported as “inactive; also recorded: loss of binding”.

For SR144528, the “competition for [3H]CP55940 binding (in words)” value [1] was “failed to compete”.

With `C1=C(CCN2CCOCC2)c2ccccc2/C1=C/c1cccc2ccccc12` [Compound 32, reference compound] the “competition for [3H]WIN55212-2 binding (in words)” value [3] was “weakly competes”.

In the case of `Cc1ccc(C(=O)c2c(C)n(C)c3ccccc23)c2ccccc12` [JWH-450, reference compound], the “manner of competition … (biphasic / monophasic)” value [3] is reported as “biphasic”.
